This note sets out measurements from ChEMBL document CHEMBL4364282, “Engineered Substrate for Cyclooxygenase-2: A Pentapeptide Isoconformational to Arachidonic Acid for Managing Inflammation” (J Med Chem, 2019).

For series [1], the target named is T1, Prostaglandin G/H synthase 1 (Ovis aries, UniProt P05979).
T1 sequence (P05979 whole entry): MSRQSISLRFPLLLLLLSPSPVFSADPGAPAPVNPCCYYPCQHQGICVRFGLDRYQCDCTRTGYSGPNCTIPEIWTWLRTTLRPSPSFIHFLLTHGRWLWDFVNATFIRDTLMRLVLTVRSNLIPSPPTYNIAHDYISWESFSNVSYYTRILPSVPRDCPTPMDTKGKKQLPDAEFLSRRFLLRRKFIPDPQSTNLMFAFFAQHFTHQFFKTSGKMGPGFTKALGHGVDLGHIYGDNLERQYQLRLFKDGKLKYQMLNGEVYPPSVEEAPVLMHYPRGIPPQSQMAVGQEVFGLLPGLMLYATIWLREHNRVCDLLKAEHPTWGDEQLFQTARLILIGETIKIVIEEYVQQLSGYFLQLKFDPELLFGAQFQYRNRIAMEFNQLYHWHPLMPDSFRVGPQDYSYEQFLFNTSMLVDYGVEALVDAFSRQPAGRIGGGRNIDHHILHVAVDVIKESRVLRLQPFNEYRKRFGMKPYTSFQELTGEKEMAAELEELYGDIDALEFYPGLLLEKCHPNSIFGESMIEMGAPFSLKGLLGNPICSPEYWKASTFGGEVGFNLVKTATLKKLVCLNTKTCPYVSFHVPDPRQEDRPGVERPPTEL
Kind of series: Inhibition of ovine COX-1 assessed as reduction in prostaglandin production preincubated for 10 mins followed by arachidonic acid addition and measured after 2 mins by EIA method.

Series [2] has as its system Rattus norvegicus. The series is described as follows: Analgesic activity in Wistar rat model of acetic-acid-induced writhing assessed as inhibition of writhing numbers at 5 to 10 mg/kg, ip preincubated for 30 mins followed by acetic acid induction and measured for 30 mins relative to control. It is filed as functional. A digest of the protocol: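 Male Wistar rats (250-300 g) in groups of 5. Writhing (abdominal contraction, trunk twisting, hind-leg extension) was induced by intraperitoneal acetic acid, and writhes were counted. Test doses were 5 and 10 mg/kg, with a vehicle control and indomethacin 10 mg/kg as reference. Data are mean±SEM (n=5), analysed by one-way ANOVA with Tukey's test (p<.05 vs control).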
On the technique in general: An intraperitoneal irritant provokes the stretching counted in writhing tests.

The nature of series [3]: Drug metabolism in Wistar rat assessed as 2-((S)-2-((S)-1-(2-aminoacetyl)pyrrolidine-2-carboxamido)propanamido)acetic acid formation at 10 mg/kg, ip measured after 6 hrs by LC-MS analysis. In kind it is ADME, organism-based. Conditions: in vivo. The gist of the method:
(§1)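 Blood serum was taken from treated rats at 30, 60, 90 and 120 min. Proteins were removed by centrifugation, and the supernatants were analysed by LC-MS with HRMS identification of peptide fragments. Breakdown was assessed up to 6 h.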

Series [4] can be described thus: Drug metabolism in Wistar rat assessed as (S)-1-(2-((S)-2-aminopropanamido)acetyl)pyrrolidine-2-carboxylic acid formation at 10 mg/kg, ip measured after 6 hrs by LC-MS analysis. It is filed as ADME, organism-based. The conditions noted are these: in vivo. The gist of the method: as §1
A short description of series [5]: Acute toxicity in Wistar rat assessed as induction of morphological lesions in kidney at 2000 mg/kg, po measured after 14 days by histological analysis. It is filed as organism-based. Conditions: in vivo, 336 h. The gist of the method: (§2)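 Acute oral toxicity per OECD guideline: rats fasted 4 h, then vehicle or single dose of 50, 300 or 2000 mg kg^-1; three rats per group. Animals observed for 14 days; one animal from the high-dose group and one control then sacrificed for tissue histology examined for lesions. Male Wistar rats, 250-300 g.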

In series [6] the test system is Rattus norvegicus. The series is described as follows: Anti-inflammatory activity in Wistar rat assessed as inhibition of carrageenan-induced paw edema at 10 mg/kg, ip preincubated for 1 hr followed by carrageenan challenge and measured for 6 hrs. In kind it is functional, organism-based. A digest of the protocol:
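Carrageenan-induced paw inflammation in male Wistar rats (250-300 g), three groups of 5 animals. Data are mean±SEM (n=5), analysed by one-way ANOVA with Tukey's multiple range test (p<.05 vs control).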

The target of series [7] is T2, Prostaglandin G/H synthase 2 (Homo sapiens, UniProt P35354).
T2 sequence (P35354 whole entry): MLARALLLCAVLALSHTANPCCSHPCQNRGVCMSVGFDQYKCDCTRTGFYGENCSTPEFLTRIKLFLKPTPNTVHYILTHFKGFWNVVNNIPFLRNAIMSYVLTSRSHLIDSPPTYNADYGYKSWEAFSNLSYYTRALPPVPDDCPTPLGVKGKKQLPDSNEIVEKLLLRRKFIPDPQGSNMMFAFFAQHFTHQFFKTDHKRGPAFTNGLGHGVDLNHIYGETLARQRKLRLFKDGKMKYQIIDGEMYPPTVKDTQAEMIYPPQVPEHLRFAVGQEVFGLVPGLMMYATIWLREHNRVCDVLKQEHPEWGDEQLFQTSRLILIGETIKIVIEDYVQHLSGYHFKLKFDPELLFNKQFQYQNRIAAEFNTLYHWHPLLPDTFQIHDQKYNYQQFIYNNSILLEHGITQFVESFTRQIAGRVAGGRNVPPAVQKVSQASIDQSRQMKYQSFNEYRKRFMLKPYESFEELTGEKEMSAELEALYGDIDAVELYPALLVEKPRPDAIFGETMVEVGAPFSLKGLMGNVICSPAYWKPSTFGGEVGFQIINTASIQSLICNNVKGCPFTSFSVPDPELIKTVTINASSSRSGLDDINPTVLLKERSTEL
Kind of series: Substrate activity at COX-2 (unknown origin) in DMSO-d6 assessed as chemical shift of NH protons of glycine residues by 1H NMR analysis. It is filed as ADME.

Series [8] deals with Rattus norvegicus. Kind of series: Analgesic activity in Wistar rat model of formalin-induced hyperalgesia assessed as reduction in number of formalin-evoked paw flinching during neurogenic phase at 10 mg/kg administered intraperitoneally 30 mins after nitric oxide precursor L-arginine injection followed by formalin induction after 30 mins and measured during first 5 mins post formalin injection. It is filed as functional, organism-based. A digest of the protocol: (§3)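 Formalin paw test in male Wistar rats (250-300 g), 5 per group. Flinching was counted separately in the neurogenic and inflammatory phases. Modulator studies used pre-treatment with substance P, L-NAME or L-arginine (NO precursor) in three groups each. Data are mean±SEM (n=5), analysed by one-way ANOVA with Tukey's test (p<.05 vs control).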

The nature of series [9]: Drug metabolism in Wistar rat assessed as 2-((S)-2-((S)-1-(2-((S)-2-aminopropanamido)acetyl)pyrrolidine-2-carboxamido)propanamido)acetic acid formation at 10 mg/kg, ip measured after 6 hrs by LC-MS analysis. The conditions noted are these: in vivo. It is filed as ADME, organism-based. A digest of the protocol: as §1
A short description of series [10]: Acute toxicity in Wistar rat assessed as induction of morphological lesions in myocardium at 2000 mg/kg, po measured after 14 days by histological analysis. Conditions: in vivo, 336 h. In kind it is organism-based. The gist of the method:
as §2

The subject of series [11] is Rattus norvegicus. Kind of series: Analgesic activity in Wistar rat model of formalin-induced hyperalgesia assessed as reduction in number of formalin-evoked paw flinching during neurogenic phase at 10 mg/kg administered intraperitoneally 30 mins after NOS inhibitor L-NAME injection followed by formalin induction after 30 mins and measured during first 5 mins post formalin injection. It is filed as functional, organism-based. The gist of the method: as §3

For series [12], the system named is Rattus norvegicus. The series is described as follows: Analgesic activity in Wistar rat model of formalin-induced hyperalgesia assessed as reduction in number of formalin-evoked paw flinching during inflammatory phase at 10 mg/kg preincubated for 30 mins followed by formalin treatment and measured after 15 to 30 mins relative to control. In kind it is functional. Further details: scale not given: the % may be the effect or the level left. The gist of the method:
as §3

A short description of series [13]: Drug metabolism in Wistar rat assessed as (S)-2-((S)-1-(2-((S)-2-aminopropanamido)acetyl)pyrrolidine-2-carboxamido)propanoic acid formation at 10 mg/kg, ip measured after 6 hrs by LC-MS analysis. In kind it is ADME, organism-based. The conditions noted are these: in vivo. The gist of the method: as §1
The test system of series [14] is Rattus norvegicus. Kind of series: Analgesic activity in Wistar rat model of formalin-induced hyperalgesia assessed as reduction in number of formalin-evoked paw flinching during neurogenic phase at 10 mg/kg preincubated for 30 mins followed by formalin treatment and measured during first 5 mins post formalin injection relative to control. It is filed as functional. Further details: scale not given: the % may be the effect or the level left. The gist of the method:
as §3

The subject of series [15] is Rattus norvegicus. Kind of series: Analgesic activity in Wistar rat model of formalin-induced hyperalgesia assessed as reduction in number of formalin-evoked paw flinching during inflammatory phase at 10 mg/kg administered intraperitoneally 30 mins after substance P injection followed by formalin induction after 30 mins and measured after 15 to 30 mins post formalin injection. It is filed as functional, organism-based. A digest of the protocol:
as §3

Series [16] concerns the target Prostaglandin G/H synthase 1 (Homo sapiens, UniProt P23219). The series is described as follows: Inhibition of COX-1 in human whole blood assessed as reduction in calcium ionophore A23187-stimulated thromboxane B2 production by measuring thromboxane B2 level at 1 uM preincubated for 60 mins followed by calcium ionophore A23187 stimulation and measured after 30 mins by ELISA (reference value: 1.4 ng/mL). In kind it is tissue-based. Conditions: 0.5 h. The gist of the method: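 Human whole blood stimulated with calcium ionophore to drive COX-1, with thromboxane B2 formation measured. The test concentration was 1 μM, and indomethacin 1 μM served as reference.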
Background: In an ELISA, binding on a coated surface is turned into a signal by an enzyme label.

Series [17] deals with Rattus norvegicus. The series is described as follows: Analgesic activity in Wistar rat model of formalin-induced hyperalgesia assessed as reduction in number of formalin-evoked paw flinching during neurogenic phase at 10 mg/kg administered intraperitoneally 30 mins after substance P injection followed by formalin induction after 30 mins and measured during first 5 mins post formalin injection. It is filed as functional, organism-based. A digest of the protocol: as §3

In series [18] the test system is Rattus norvegicus. Kind of series: Analgesic activity in Wistar rat model of formalin-induced hyperalgesia assessed as reduction in number of formalin-evoked paw flinching during inflammatory phase at 10 mg/kg administered intraperitoneally 30 mins after nitric oxide precursor L-arginine injection followed by formalin induction after 30 mins and measured after 15 to 30 mins post formalin injection. It is filed as functional, organism-based. The gist of the method:
as §3

Series [19] can be described thus: Drug metabolism in Wistar rat assessed as methyl 2-((S)-2-((S)-1-(2-aminoacetyl)pyrrolidine-2-carboxamido)propanamido)acetate formation at 10 mg/kg, ip measured after 6 hrs by LC-MS analysis. In kind it is ADME, organism-based. Conditions: in vivo. The gist of the method: as §1
Series [20] is described as follows: Acute toxicity in Wistar rat assessed as induction of morphological lesions in liver at 2000 mg/kg, po measured after 14 days by histological analysis. It is filed as organism-based. Conditions: in vivo, 336 h. The gist of the method: as §2
Series [21] relates to Rattus norvegicus. Kind of series: Analgesic activity in Wistar rat model of formalin-induced hyperalgesia assessed as reduction in number of formalin-evoked paw flinching during inflammatory phase at 10 mg/kg administered intraperitoneally 30 mins after NOS inhibitor L-NAME injection followed by formalin induction after 30 mins and measured after 15 to 30 mins post formalin injection. It is filed as functional, organism-based. The gist of the method:
as §3

Series [22] addresses T2, Prostaglandin G/H synthase 2. The series is described as follows: Substrate activity at COX-2 (unknown origin) in DMSO-d6 assessed as chemical shift of NH protons of alanine residues by 1H NMR analysis. In kind it is ADME.

Active and inactive are the calls of the source. The calls are words filed in the database; no cut-off is given here. Peptide text beside a SMILES is read from it. * marks the point of attachment. Cbz = O=C(OCc1ccccc1)*; Boc = CC(C)(C)OC(=O)*

Prostaglandin G/H synthase 1 (Homo sapiens, UniProt P23219), sequence (P23219 whole entry): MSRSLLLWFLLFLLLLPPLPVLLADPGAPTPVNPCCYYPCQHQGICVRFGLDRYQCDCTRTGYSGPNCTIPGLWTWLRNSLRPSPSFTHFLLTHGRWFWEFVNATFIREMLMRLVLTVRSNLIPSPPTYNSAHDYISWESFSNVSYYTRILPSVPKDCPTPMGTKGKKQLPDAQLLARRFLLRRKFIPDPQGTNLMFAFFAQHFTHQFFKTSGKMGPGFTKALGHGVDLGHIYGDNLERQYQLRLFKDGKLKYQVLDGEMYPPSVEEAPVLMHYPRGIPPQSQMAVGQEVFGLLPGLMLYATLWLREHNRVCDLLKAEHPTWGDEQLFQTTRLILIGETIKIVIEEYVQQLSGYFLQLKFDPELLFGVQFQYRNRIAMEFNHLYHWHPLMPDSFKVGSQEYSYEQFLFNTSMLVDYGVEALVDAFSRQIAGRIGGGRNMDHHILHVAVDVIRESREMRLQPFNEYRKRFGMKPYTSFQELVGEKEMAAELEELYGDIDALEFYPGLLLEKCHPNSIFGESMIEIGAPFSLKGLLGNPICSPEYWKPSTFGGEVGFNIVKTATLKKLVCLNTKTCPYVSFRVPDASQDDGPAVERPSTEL

`COC(=O)CNC(=O)[C@H](Cc1ccccc1)NC(=O)[C@@H]1CCCN1C(=O)[C@H](Cc1ccccc1)NC(=O)[C@H](C)NC(=O)OCc1ccccc1` (Cbz-AFPFG-OMe): the concentration for half-maximal inhibition (IC50) in [1] turned out to be 600 µM. For the same molecule, the result with Rattus norvegicus [2] was Active.
The corresponding values for `COC(=O)CNC(=O)[C@H](CCSC)NC(=O)[C@H](Cc1ccccc1)NC(=O)[C@@H]1CCCN1C(=O)OC(C)(C)C` (Boc-PFMG-OMe) are 50 µM and “Active”.
Take `COC(=O)CNC(=O)[C@H](C)NC(=O)[C@@H]1CCCN1C(=O)CNC(=O)[C@H](C)N` (H-AGPAG-OMe): the Drug metabolism result in series [3], in series [4], in series [9], in [13] and in [19] was “Metabolite_Detected” each time. In addition, the Activity entry in series [5] was “Non-Toxic”; in [7], “Active”; in series [10] it was “Non-Toxic”; with Rattus norvegicus [2], 80%; in the series on Rattus norvegicus [12], 80%; in the series with Rattus norvegicus [14], 56%. Moreover, the Activity in series [16] was 1.2 ng/mL; in [20] it was “Non-Toxic”; in [22], “Active”. For the same molecule, the outcome in the series with Rattus norvegicus [6], in the series with Rattus norvegicus [11] and with Rattus norvegicus [21] was Active. Also, the result in the series on Rattus norvegicus [8], in the series on Rattus norvegicus [15], in the series on Rattus norvegicus [17] and with Rattus norvegicus [18] was inactive.

In general, IC50 refers to the point on the concentration scale where inhibition reaches its midpoint.
